Experimental data published in ChEMBL document CHEMBL1811870, “Synthesis, gp120 binding and anti-HIV activity of fatty acid esters of 1,1-linked disaccharides” (Bioorg Med Chem, 2011).
Calls of active or inactive are those of the source. The rule behind the calls is not given here.

Key:
[1] = Cytotoxicity against human TZM-bl cells up to 200 uM after 24 hrs by MTS assay; assay type: cell-based
Summary of the method: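 TZM-bl cells were seeded and left overnight, then exposed to serial dilutions starting at 200 μM for 24 h. MTS dye reduction was read as OD at 490 nm and normalized to cells in medium only.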

[2] = system: Human immunodeficiency virus; assay: Antiviral activity against HIV NL-Lai infected in human TZM-bl cells assessed as inhibition of viral infection after 24 hrs by luciferase assay; assay type: functional, organism-based; conditions: Human immunodeficiency virus 1, NL-Lai
Summary of the method: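 TZM-bl cells (2×10^4/well) adhered overnight, then infected with X4 NL-Lai virus (from 293T transfection, titered on TZM-bl) with 20 μg/mL DEAE dextran and serial dilutions of compound. Luciferase read 24 h post infection and normalized to virus-only wells. IC50 taken from curve fit of data pooled from at least three independent experiments.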

[3] = system: Human immunodeficiency virus 1; assay: Binding affinity to HIV1 3B R15K V3 loop of gp-120 using monomolecular film after 2 to 3 hrs by microtensiometer analysis
Summary of the method: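 Glycolipid monolayers spread from hexane-chloroform-ethanol onto a pure water subphase at various initial surface pressures, with 5 min allowed for solvent evaporation, at 20°C ± 1°C. Critical pressure of insertion extrapolated to zero Δπ; surface pressure accuracy ± 0.25 mN/m.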

[4] = system: Human immunodeficiency virus; assay: Antiviral activity against HIV NL-Lai infected in human TZM-bl cells assessed as inhibition of viral infection at 100 uM treated 4 hrs after viral infection measured after 24 hrs by luciferase assay; assay type: functional, organism-based
Summary of the method: (§1)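 TZM-bl cells infected with NL-Lai (X4) virus. Compounds at 100 μM were given either before infection or 4 h after infection. In the post-infection arm, unbound virus was washed off with PBS and fresh medium containing compound was added. T20 and AMD3100 controls were used at 2 μM. Luciferase was read 24 h later. Mean ± SD of triplicates.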

[5] = Critical micelle concentration of the compound; assay type: physicochemical
Summary of the method: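 Glycolipid stocks in hexane:chloroform:ethanol (11:5:4) were injected 1:1000 into water, with surface tension recorded continuously on a microtensiometer. CMC was taken as the concentration above which surface tension no longer fell. Measured in triplicate.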

[6] = system: Human immunodeficiency virus; assay: Antiviral activity against HIV NL-Lai infected in human TZM-bl cells assessed as inhibition of viral infection at 100 uM treated before viral infection measured after 24 hrs by luciferase assay; assay type: functional, organism-based; summary of the method: as §1

| Compound | Activity [1] | IC50 [2] | CPI [3] | inhibition [4] | CMC [5] | inhibition [6] |
| --- | --- | --- | --- | --- | --- | --- |
| CCCCCCCCCCCCCCCC(=O)OC[C@H]1O[C@H](OC)[C@@H](O)[C@@H](O)[C@@H]1OC(=O)CCCCCCCCCCCCCCC | Non-toxic | > 100 µM | 18 mN/meter |  |  |  |
| CCCCCCCCCCCCCCCC(=O)O[C@@H]1[C@H](O)[C@@H](O[C@@H]2O[C@H](CO)[C@H](O)[C@H](O)[C@H]2O)O[C@H](CO)[C@H]1O | Non-toxic | 76 µM | 18 mN/meter | inactive | 12 µM | Active |
| CCCCCCCCCCCC(=O)OCC(O)CO (centres undefined) [GLYCEROL MONOLAURATE] |  | > 100 µM |  |  |  |  |
| c1cc(CN2CCCNCCNCCCNCC2)ccc1CN1CCCNCCNCCCNCC1 |  |  |  | inactive |  | Active |
| CCCCCCCCCCCCCCCC(=O)OC[C@H]1O[C@H](OC)[C@@H](O)[C@@H](O)[C@@H]1O | Non-toxic | > 100 µM | 18 mN/meter |  | 13 µM |  |
| CCCCCCCCCCCCCCCCO[C@@H]1O[C@H](CO)C(O)[C@H](O)[C@H]1O (single isomer, unassigned) | Non-toxic | 43.5 µM |  | inactive |  | Active |
| CCCCCCCCCCCCCCCC(=O)OC[C@H]1O[C@H](O[C@H]2O[C@H](CO)[C@H](O)[C@H](O)[C@H]2O)[C@@H](O)[C@@H](O)[C@@H]1O | Non-toxic | 48.4 µM |  | inactive |  | Active |
| CCCCCCCCCCCCCCCC(=O)OC[C@H]1O[C@H](O[C@@H]2O[C@H](CO)[C@H](O)[C@H](O)[C@H]2O)[C@@H](O)[C@@H](O)[C@@H]1O | Non-toxic | > 100 µM | 18 mN/meter |  | 9.8 µM |  |
| CCCCCCCCCCCCCCCC(=O)OC[C@H]1O[C@H](O[C@@H]2O[C@H](CO)[C@@H](O)[C@H](O)[C@H]2O)[C@@H](O)[C@@H](O)[C@@H]1O | Non-toxic | 52.5 µM | 18 mN/meter | inactive | 10 µM | Active |
| CCCCCCCCCCCCC/C=C/[C@@H](O)[C@H](CO[C@@H]1O[C@H](CO)[C@H](O)[C@H](O)[C@H]1O)NC(=O)C(O)CCCCCCCCCCCCCCCCCCCCCC (some centres undefined) | Non-toxic |  | 22 mN/meter |  |  |  |
| CCCCCCCCCCCCCCCC(=O)OC[C@H]1O[C@H](O[C@@H]2O[C@H](CO)[C@H](O)[C@H](O)[C@H]2O)[C@@H](O)[C@@H](O)[C@@H]1OC(=O)CCCCCCCCCCCCCCC | Non-toxic | > 100 µM | 18 mN/meter |  |  |  |
